Results reported in the EternaBench riboswitch data.

Test system: MS2 coat protein
Assay: apparent Kd, MS2 coat protein; higher = weaker binding; RNA-MaP array; FMN 200 µM where present
In short: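 The apparent Kd is the median of filtered binding-curve fits, one per cluster, to green signal normalised to red-channel RNA signal and control-cluster median Fmax. The clusters were on Illumina sequencing chips, and stalled E. coli RNA polymerase had transcribed the designs on them. Titration used SNAP-549-labelled MS2 coat protein from 0.7 or 1.5 nM, doubling to 3 µM, without and then with constant ligand, in 100 mM Tris-HCl pH 7.5, 80 mM KCl, 4 mM MgCl2, BSA, DTT, yeast tRNA and Tween-20.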

[1] = designed as: ON switch for flavin mononucleotide, no ligand
[2] = ligand present: flavin mononucleotide, designed as: ON switch for flavin mononucleotide
[3] = designed as: OFF switch for flavin mononucleotide, no ligand
[4] = ligand present: flavin mononucleotide, designed as: OFF switch for flavin mononucleotide

Row | Sequence | apparent Kd [1] | apparent Kd [2] | apparent Kd [3] | apparent Kd [4]
1 | AUUACAUGAGGAUCACCCAUGUACAGAACGUUUCAUUACAGUGAGGAUAUACGAAAUGUAGGAGCGUAGAAGGCACUGGGUACA | 129 nM | 40.1 nM |  | 
2 | AUUAGUAUCUAGGAUAUCUAGUACAUAGUAUCUAGAGAAGGAGAUACAUGAGGAUCACCCAUGUUCUGUGAUCU |  |  | 204 nM | 44.4 nM
3 | AUUAUAUAGAUAGGAUAUAGAAUAUUAUUUUAACAUGAGGAUCACCCAUGUAACCUUAUGUGUAGCUAGAAGGAUCAUUUAUUA |  |  | 80.3 nM | 113 nM
4 | AUUAUAUAGUAAGGAUAUAGAUUAUUAUUUUAACAUGAGGAUCACCCAUGUAGCCUUAUGUAUAACUAGAAGGUACAUUUAUUA |  |  | 47.8 nM | 50.5 nM
5 | AUUAUGACCGAGUUAUAACUCUAAACAUGAGGAUCACCCAUGUAGGAUAUCAGCACGAUAAGUGCUGAGAAGGACAUCUCGGUC |  |  | 16.4 nM | 18.1 nM
6 | AUUAUGUAAGGAUAUCUUACAUGUGACUUCGGUCACUGUUCAGAGAAGGUACAUGAGGAUCACCCAUGUAGAAC |  |  | 17.9 nM | 18.4 nM
7 | AUUAUGUCAGGAUAUCAGUAGUAAAAAAAAAAAAUUACUACUGAGAAGGGACAUGAGGAUCACCCAUGUCAAAA |  |  | 23 nM | 30.6 nM
8 | AUUAUUGGCUAAGGAUAUGGAUACAUGAGGAUCACCCAUGUAUAAUUUGUGAUCAUAUAAAUGAUCCAGAAGGUAGCUGUUUAU |  |  | 81.6 nM | 220 nM
9 | AUUAUUUAUAGUUAUUGGUAAUUGACAGAAGGUGAAAGUGUCACAUGAGGAUCACCCAUGUUCUUCAAGGAUAUGUUGGUAUAC | 88.3 nM | 14 nM |  | 
10 | AUUCCUUGUGUUAGGAUAUGUCACUACCGUAUGCGACAGAAGGAACAUGAGGAUCACCCAUGUGAGUUAGCCGA |  |  | 87.5 nM | 24.1 nM
11 | AUUGUUAAGUUAGGAUAUAGUAAAAUAAUUUAGUUAGAAGGAGCUCACAUGAGGAUCACCCAUGUAAGAGGAUCACCCAUGUAU |  |  | 25.6 nM | 20.1 nM
12 | AUUUAAAAGUCAGGAUAUGGUAGAUUAUUCUUAUCAGAAGGGAUUAUUAUACUCAAGUACAUGAGGAUCACCCAUGUUAAAUCA | 18.1 nM | 10.2 nM |  | 
13 | AUUUAACAUGAGGAUCACCCAUGUGAGGAUAUGUCCAUAUUCGGCAAAUCGGAUAUGGACAGAAGGCACACCGG |  |  | 105 nM | 194 nM
14 | AUUUAGUGCGAGAAGGCGUGGUCACAUGAGGAUCACCCAUGUCAGUACACGAGGAUAUCGAUCCGCUAUGUAAAUAUAUGCGGC | 78 nM | 7.51 nM |  | 
15 | AUUUAUGGCCAGAAGGACAUGAGGAUCACCCAUGUAGGAUAUGGACGAUUUUGCCCGGCGGUUCGUUUAGGAAGCACCGGUGGU | 11.5 nM | 7.11 nM |  | 
16 | AUUUAUUAGUAAGGAUAUACUAGCGAUUAGCUUGUAGAAGGUACAGUCUUAUGUAUAACAUGUUAACAUGAGGAUCACCCAUGU | 60.4 nM | 27.9 nM |  | 
17 | AUUUCAUUCCUUCGACCAUUACCGAGAAGGGUCCACAUGAGGAUCACCCAUGUGGUCCUGAGCGGACAGGAUAUCGGAGUCGGG |  |  | 18.2 nM | 17.7 nM
18 | AUUUCGUCAGGAUAUCCUAGUAAUUGUUUCAUAUUUACGAUGGAGAAGGGACAUGAGGAUCACCCAUGUUGGUC |  |  | 55.8 nM | 169 nM
19 | AUUUGACACGUAGGAUAUCGCUCAAAUUUAACACGAGAAGGACGAACAUGAGGAUCACCCAUGUAACAUGGUGUAGUUUAUUUG |  |  | 62.7 nM | 88.1 nM
20 | AUUUUAAAGGGAGGAUAUACAUGAGGAUCACCCAUGUAAACGUGAGGAUCACCCAUGUAAACAAUGUAGAAGGCCUAAAUCUAU |  |  | 86.1 nM | 73.6 nM
21 | AUUUUUAAGGUAGGAUAUAGUAUGAUGGUUUAAUUAGAAGGAUCUCACAUGAGGAUCACCCAUGUAAUAGGAUUACCCAUGUAU |  |  | 53.7 nM | 33.3 nM

Row | Sequence | apparent Kd [1] | apparent Kd [2] | apparent Kd [3] | apparent Kd [4]
22 | CAAAACGUCGAGAAGGGCUCAGCGCAAGUGCCAGCAGGAUAUCGACAUGAGGAUCACCCAUGUCGUAUUUCAGGGUAGAUUUCA |  |  | 8.66 nM | 34.9 nM
23 | CAAAAGCGAGGAUAUACAUGAGGAUCACCCAUGUGGCAGCCAUGUAGGAGUGACGUCGGUAGAAGGCGCACCCU |  |  | 99.8 nM | 141 nM
24 | CAAUUGGCACAGAAGGGUGACAUGAGGAUCACCCAUGUAGCGUGGCACUCAGGAGAAGCCACGCCACAGGAUAUGUGCCGGCAC | 73.6 nM | 37.1 nM |  | 
25 | CAAUUUAUAACAGGAUAUAUAAUACAAUAGUUAAUAGAAGGGUUUAAUACAUGAGGAUCACCCAUGUCAUGUGUCAUAAUUACC |  |  | 34.8 nM | 30.5 nM
26 | CAAUUUAUAACAGGAUAUGUAUUACAAAAGUUAAUAGAAGGGUUUAAUACAUGAGGAUCACCCAUGUCAUGUGUCAUAAUUACC |  |  | 36.7 nM | 29.6 nM
27 | CACACAUGAGGAUCACCCAUGUCGUGGGCGGAAAACUGUGCACAGGAUAUGGUGAAGGCAACUCACCAGAAGGGUGGUCAGGGA | 113 nM | 55 nM |  | 
28 | CACCGUUACAGAGGAUAUGACACAUGAGGAUCACCCAUGUAAUAAAUGAGAAUUUCGAAUGUAACUCAGAAGGCUGGAAUCGGC |  |  | 30.5 nM | 52.8 nM
29 | CACGCGAAAAGGAGUACAUGAGGAUCACCCAUGUAGGGUGGGAGAAGGCCGGUCGAGAGGUUUAUGGAGGAUAUUUAGGUGUUG | 78.8 nM | 52.5 nM |  | 
30 | CACGGUGAUGUAGGAUAUAUGCUGGAAUACAGCAUAGAAGGACAUGAGGAUCACCCAUGUAAAGUGUCUCCAAAUAACACCGUG |  |  | 31.1 nM | 77 nM
31 | CACGUCCACACAGGAUAUGCUGGACUUUGUCCAGCAGAAGGGUGACAUGAGGAUCACCCAUGUAAAAGGACGUGUAUAUUUAAU | 819 nM | 62.1 nM |  | 
32 | CACUGCAUGUAAGGAUAUCGACUGGAAUACAGUCGAGAAGGUACAUGAGGAUCACCCAUGUAAGCAGUGAAUAAUAAUAAUAAU |  |  | 12.1 nM | 23.4 nM
33 | CAGAAGUCAGGAUAUGCUGCUCGUCACUUGCGUGAUGAGUAGCAGAAGGGACAUGAGGAUCACCCAUGUAAAGG |  |  | 160 nM | 417 nM
34 | CAGCAAAAGUAGAAGGCAGUACUGAUUCAGUACUGAGGAUAUACAUGAGGAUCACCCAUGUAAUAUAGCUGAAUAAUAUAUUAU |  |  | 6.17 nM | 7.56 nM
35 | CAGCAAAAGUAGAAGGCAGUACUGAUUCAGUACUGAGGAUAUACAUGAGGAUCACCCAUGUCUUCCAGCUGAAUAAUAAAAUAA |  |  | 6.14 nM | 45.5 nM
36 | CAGCAAUGUAAGAAGGCUGCUCCGAUAAGGAGCAGAGGAUAUUACAUGAGGAUCACCCAUGUAUGAACCAAUAGCUGAAAUAAA |  |  | 8.78 nM | 94.2 nM
37 | CAGCGAUAGCUGAAUGGUACAUGGGAGGAUAUGGGUUACAUGAGGAUCACCCAUGUUAAAUAAUACUAGAAGGCCCAUGUACCU | 16.5 nM | 4.55 nM |  | 
38 | CAGCGCUGUCGAGAGGAUAUGCGGUGAUGGACAUGAGGAUCACCCAUGUUAGCGAUAGCAUUACUGUAGAAGGCUCUACAGCUGC | 30.6 nM | 13 nM |  | 
39 | CAGCUACCCAGUAUGGGUAUUUGUACAGAAGGCCAGGUACAUGAGGAUCACCCAUGUAAAGAUAUGGAGGAUAUGUUAGUGUAU | 22.1 nM | 6.86 nM |  | 
40 | CAGCUGAAAGUCAGGAUAUCUAGAGCUGCGGCUCUAGAGAAGGGACAUGAGGAUCACCCAUGUCACUCCAGCUG |  |  | 16.4 nM | 18.3 nM
41 | CAGGAUAGAGGAUAUACAUAGAUACAGAUUCGUGUGAUCCUACAUGAGGAUCACCCAUGUAGAAGGCUAUCCUG |  |  | 213 nM | 15.9 nM
